Laboratory results: ChEMBL document CHEMBL1158326, “Isolation, synthesis, and antiplatelet aggregation activity of resveratrol 3-O-beta-D-glucopyranoside and related compounds” (J Nat Prod, 1997)
In brackets after ≈: the same amount, converted by molar mass.

Key:
Assay type in all cases: functional, cell-free
Platelet [1] = assay: Inhibition of adenosine diphosphate-induced platelet aggregation in human platelet-rich plasma
Summary of the method: (§1)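 Citrated human PRP from forearm-vein blood (3.8% citrate 1:9, spun 1250 rpm for 18 min at room temperature), adjusted to […] with PPP. Platelets stirred at 1000 rpm and preincubated 3 min at 37 °C with compound or 0.25% DMSO. Inducers were ADP 6 µM, adrenalin 2 µM, arachidonic acid 100 µM, or collagen. Turbidimetric aggregometry read-out; IC50 given as mean ± SE.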

Platelet [2] = assay: Inhibition of collagen-induced platelet aggregation in human platelet-rich plasma; summary of the method: as §1
Platelet [3] = assay: Inhibition of arachidonic acid-induced platelet aggregation in human platelet-rich plasma; summary of the method: as §1

SMILES	IC50 (Platelet [1])	IC50 (Platelet [2])	IC50 (Platelet [3])
COc1ccc(/C=C/c2cc(O)cc(O[C@@H]3O[C@H](CO)[C@@H](O)[C@H](O)[C@H]3O)c2)cc1	300 µg/mL (≈ 742 µM)	–	–
COc1ccc(/C=C\c2cc(O)cc(O)c2)cc1	101 µg/mL (≈ 415 µM)	33.9 µg	–
COc1ccc(/C=C/c2cc(O[C@@H]3O[C@H](CO)[C@@H](O)[C@H](O)[C@H]3O)cc(O[C@@H]3O[C@H](CO)[C@@H](O)[C@H](O)[C@H]3O)c2)cc1	300 µg/mL (≈ 530 µM)	–	–
COc1ccc(/C=C/c2cc(OC)c(OC)c(OC)c2)c(O[C@@H]2O[C@H](CO)[C@@H](O)[C@H](O)[C@H]2O)c1	300 µg/mL (≈ 627 µM)	–	–
COc1ccc(/C=C\c2cc(O[C@@H]3O[C@H](CO)[C@@H](O)[C@H](O)[C@H]3O)cc(O[C@@H]3O[C@H](CO)[C@@H](O)[C@H](O)[C@H]3O)c2)cc1	300 µg/mL (≈ 530 µM)	–	–
COc1ccc(/C=C\c2cc(O)cc(O[C@@H]3O[C@H](CO)[C@@H](O)[C@H](O)[C@H]3O)c2)cc1	198 µg/mL (≈ 490 µM)	–	–
COc1ccc(/C=C/c2cc(OC)c(OC)c(OC)c2)c(O)c1	300 µg/mL (≈ 948 µM)	–	–
COc1ccc(/C=C\c2cc(OC)c(OC)c(OC)c2)cc1O [COMBRETASTATIN A4]	75.2 µg/mL (≈ 238 µM)	–	–
COc1ccc(/C=C\c2cc(OC)c(OC)c(OC)c2)c(O)c1O [COMBRETASTATIN A-1]	60.6 µg/mL (≈ 182 µM)	–	–
OC[C@H]1O[C@@H](Oc2cc(O)cc(/C=C/c3ccc(O)cc3)c2)[C@H](O)[C@@H](O)[C@@H]1O [PICEID]	84.9 µg/mL (≈ 217 µM)	–	57.2 µg/mL (≈ 147 µM)
COc1ccc(/C=C/c2cc(O)cc(O)c2)cc1 [RESVERATROL 4'-METHYL ETHER]	119 µg/mL (≈ 492 µM)	–	–
OC[C@H]1O[C@@H](Oc2cc(O)cc(/C=C\c3ccc(O)cc3)c2)[C@H](O)[C@@H](O)[C@@H]1O [Z-PICEID]	120 µg/mL (≈ 308 µM)	–	–
